Compound activity (PubChem)
CHT allo act: allosterically activates the human high affinity choline transporter; B-score at 10 µM; 310,000 compounds, 0.49% hits; CHT-expressing cells, membrane potential dye, choline EC20; hits give high values; LV-AA mutant CHT in HEK293 cells; AID 488977; Q9GZV3;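 active = initial fluorescence not abnormally high and integrated response B-score, plate-corrected, over 3 SD above library mean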
Target sequence (Q9GZV3 whole entry, looked up): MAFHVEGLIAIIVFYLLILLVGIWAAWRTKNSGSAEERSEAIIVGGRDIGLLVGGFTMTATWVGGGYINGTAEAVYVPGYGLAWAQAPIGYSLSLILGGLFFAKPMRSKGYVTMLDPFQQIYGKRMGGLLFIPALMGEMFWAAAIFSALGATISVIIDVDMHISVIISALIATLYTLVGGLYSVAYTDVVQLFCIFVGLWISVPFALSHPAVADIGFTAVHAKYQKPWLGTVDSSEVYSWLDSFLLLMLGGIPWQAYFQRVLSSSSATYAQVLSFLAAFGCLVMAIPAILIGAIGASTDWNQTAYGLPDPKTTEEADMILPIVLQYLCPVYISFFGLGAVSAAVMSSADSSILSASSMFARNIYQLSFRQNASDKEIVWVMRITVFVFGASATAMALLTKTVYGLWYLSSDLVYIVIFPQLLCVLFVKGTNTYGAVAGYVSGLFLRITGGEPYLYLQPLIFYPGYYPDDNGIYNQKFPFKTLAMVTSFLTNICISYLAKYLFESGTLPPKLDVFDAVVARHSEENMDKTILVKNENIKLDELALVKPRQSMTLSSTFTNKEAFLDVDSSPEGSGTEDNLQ
Rad51 HR inh: blocks human Rad51 in homologous recombination. 200,000 compounds, 0.085% hits. AID 1385. hRad51 DNA strand exchange, fluorescence dequenching. inhibition, % at 10 µM;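 active = inhibition above 40% at the single screening dose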;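 also: 0% = DMSO control wells and 100% = blanks with heterologous ssDNA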
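System: human Rad51 nucleoprotein filaments preassembled on unlabelled ssDNA. Reagent: labelled 47-mer dsDNA for strand exchange. Schedule: 30-min compound preincubation and 15-min exchange, both room temperature. Measured by: FRET fluorescence dequenching, excitation 485 nm, emission 520 nm. Read-out: Fluorescence-based percent inhibition, control- and blank-normalised. Benchmarks: plate controls and plate blanks.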
CHT inh: inhibits the human high affinity choline transporter | CHT-expressing cells, membrane potential dye, choline response; hits give low values | 310,000 compounds, 0.86% hits | B-score at 10 µM | AID 488975;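 active = B-score over 3 SD under the library average, and starting fluorescence ratio not unusually high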;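 also: choline stimulus applied at its EC90 after an EC20 pre-addition; B-score computed on integrated fluorescence ratio after choline addition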
Cl transport mod: modulates chloride dependent transport by human KCC2; Q9H2X9; 190,000 compounds, 2.2% hits; KCC2 cells, thallium flux FluoZin-2 fluorescence; B-score of Tl+ flux slope (higher = more flux/activation; lower = inhibition) at 10 µM;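 active = thallium flux slope and its plate-corrected score both differing from the plate sample mean at a set confidence after two filtering rounds, in either direction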;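 also: slope of fluorescence scaled to starting intensity during 10 to 20 s after thallium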
KCC2 secondary: confirmation of human KCC2 transport modulators; 3,700 compounds, 15% hits; shares compounds with Cl transport mod; AID 1713; HEK293-KCC2, thallium flux, FluoZin2 fluorescence; hits give high values; normalised thallium flux (F/F0 slope) at 10 µM;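 active = thallium flux slope above the same plate's solvent-only control mean plus 3 SD; inconclusive = the two replicate wells disagree; inactive = no significant difference from solvent-only control wells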
KCC2 bumet counter: thallium flux persisting under bumetanide in KCC2 cells, counter-screen secondary assay. shares compounds with Cl transport mod. HEK293-KCC2 + bumetanide/ouabain, thallium flux FluoZin2; hits give high values. normalized thallium flux at 10 µM. 3,700 compounds, 49% hits. AID 1714;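 active = thallium entry rate above the same plate's blocked-transporter control wells by more than 3 SD; inconclusive = the two repeat wells disagree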;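 also: raw slope of fluorescence over initial fluorescence between 10 and 20 s after thallium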
KCC2 sec2: KCC2 (human) modulation, second secondary assay; shares compounds with Cl transport mod; HEK293-KCC2, thallium flux FluoZin2 fluorescence; actives lie on both sides; F/F0 rise rate, 10–20 s post-thallium; normalized thallium flux at 10 µM; 3,700 compounds, 23% hits;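 active = thallium flux slope more than 3 SD above or below the plate's solvent-only control mean, mostly below; inconclusive = the two repeat wells disagreed; inactive = no significant shift from solvent-only controls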;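 also: raw slope with 0.1% DMSO as baseline and bumetanide as block control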
HEK counter1: acts in parental HEK cells, KCC2 counter-screen; shares compounds with Cl transport mod; HEK293 parental cells, thallium flux FluoZin2, ouabain; baseline-ratio fluorescence slope, 10–20 s after thallium; thallium flux rate (normalised fluorescence) at 10 µM; 3,700 compounds, 46% hits; AID 1716;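 active = thallium flux rate significantly above the same plate's solvent-only control wells, beyond their mean plus 3 SD; inconclusive = the two replicate wells gave conflicting results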
KCC2 retest ouab: modulates human KCC2 on retest with ouabain | 3,700 compounds, 48% hits | shares compounds with Cl transport mod | HEK293-KCC2, thallium flux FluoZin2 fluorescence; bidirectional: low = inhibitor, high = activator | AID 1717 | raw Tl+ flux slope (below DMSO = inhibition, above = activation) at 10 µM;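 active = thallium flux slope beyond 3 SD from same-plate DMSO control mean in most replicates, usually higher, sometimes lower; inconclusive = repeat tests gave conflicting results; inactive = no significant difference from controls in most replicates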;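 also: slope of initial-normalized fluorescence between seconds 10 and 20 after thallium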
HEK counter2: acts in parental HEK cells, second KCC2 counter-screen | thallium flux slope at 10 µM | shares compounds with Cl transport mod | HEK293 parental, thallium flux FluoZin-2 fluorescence slope | 3,700 compounds, 33% hits | AID 1718;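 active = thallium flux slope above the same plate's solvent-control mean plus 3 SD in both duplicate wells; inconclusive = duplicate wells that disagreed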;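 also: run without ouabain in cells lacking the KCC2 cotransporter; slope of fluorescence scaled to its starting value between 10 and 20 s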
* = called active by the depositor; i = inactive; ? = inconclusive; · = not tested or not shown. A selection: hits, their analogues and other compounds. The true share with any hit is near 2.6%.

SMILES	CHT allo act	Rad51 HR inh	CHT inh	Cl transport mod	KCC2 secondary	KCC2 bumet counter	KCC2 sec2	HEK counter1	KCC2 retest ouab	HEK counter2
O=C(CSc1nccc2ccccc12)N1CCN(c2ccccn2)CC1	i	·	i	-3.3*	0.0066	0.0045	0.027	0.0076	0.015*	0.01
O=c1c(/C=N/OCc2ccc(Cl)cc2Cl)c[nH]n1-c1cccc(Cl)n1	i	-1	i	37*	0.0081	0.077*	0.075*	0.071*	0.073*	0.066*
CC1CCN(C(=O)Cn2c(=O)n(Cc3ccco3)c(=O)c3sccc32)CC1	i	·	i	·	·	·	·	·	·	·
CCOc1ccc(NCC(=O)N/N=C/C=C/c2ccccc2)cc1	i	·	i	-0.029	·	·	·	·	·	·
O=C(NC(=S)Nc1ccccc1Cl)c1cncc(C#Cc2ccccc2)c1	i	9	i	12*	0.01	0.015*	0.036	0.011*	0.03	?
CCCn1c(C(O)c2ccc3c(c2)OCO3)nc2ccccc21 (stereo not drawn)	i	7	i	·	·	·	·	·	·	·
O=C(CN(C(=O)Cn1nnc(-c2ccc(F)cc2)n1)c1cccc(F)c1)NC1CCCC1	i	·	i	·	·	·	·	·	·	·
COc1cc(/C=C2/C(=N)N3C(=NC2=O)SN=C3S(C)(=O)=O)ccc1OS(=O)(=O)c1ccc(C)cc1	i	·	i	·	·	·	·	·	·	·
CC(=O)Nc1ccc(NC(=O)CC(NC(=O)c2ccccc2)c2ccccc2)cc1 (stereo not drawn)	i	·	i	·	·	·	·	·	·	·
N#Cc1nc(-c2cccc(Cl)c2)oc1N1CCC(C(N)=O)CC1	i	·	i	·	·	·	·	·	·	·
Cc1ccccc1C(=O)N1CCN(c2ccc(NC(=S)NC(=O)c3cccs3)cc2)CC1	i	-3	i	3.2	0.0097	0.015*	0.031	0.0082	0.02	0.011
C/C(=N\NC(=S)Nc1ccccc1C)C1Cc2ccccc2C(=O)O1 (stereo not drawn)	i	19	i	2.6	·	·	·	·	·	·
C=CCn1c(Cc2cccs2)nnc1SCC(=O)c1ccc(F)cc1	i	12	i	-4.1*	0.0068	0.0042	0.026	0.0056	0.015*	0.0088
Cc1ccc(/C=N/n2c(-c3ccc(Cl)cc3)n[nH]c2=S)o1	i	·	i	7.9*	0.016*	0.035*	0.038	0.011*	0.026	?
O=C(CSc1nnnn1-c1ccccc1)Nc1nsc(-c2ccc(Cl)cc2)n1	i	-2	i	-0.47	·	·	·	·	·	·
Cc1cc(OCCN2CCOCC2)ccc1Cl	i	·	i	·	·	·	·	·	·	·
CCOc1ccccc1NC(=O)CN1CCC(NC(=O)Nc2ccccc2)CC1	i	·	i	·	·	·	·	·	·	·
O=C(N1CCOCC1)n1nnc2ccccc21	i	·	i	7.5*	0.0066	?	0.027	0.0078	0.019	0.01
O=C(O)c1ccc2c(c1)N(Cc1ccccc1)C(=O)c1ccccc1S2	i	-1	i	-1.5	·	·	·	·	·	·
O=C(NCCc1ccc(Cl)cc1)C1CCN(S(=O)(=O)N2CCCC2)CC1	i	1	i	-6.7*	0.0068	0.0047	0.028	0.0078	0.019	0.011
Cc1ccc(-c2n[nH]c(=S)c3ccccc23)cc1	i	24	i	8.9*	0.0092	0.025*	0.029	0.0097*	?	0.0095
COc1ccc(O)c(CN2CCC(n3nccc3NC(=O)CCOc3ccccc3)CC2)c1	i	·	i	·	·	·	·	·	·	·
Cc1cc(N2CCOCC2)nc(-c2ccc([N+](=O)[O-])cc2)n1	i	·	i	2.3	·	·	·	·	·	·
